Experimental data: ChEMBL document CHEMBL1649231, “In vitro activities of panduratin A against clinical Staphylococcus strains” (2009)

Legend:
Format in all cases: functional
Staphylococcus hominis [1] = assay: Antimicrobial activity against methicillin-susceptible coagulase-negative Staphylococcus hominis assessed as resistant isolates after 24 hrs by broth microdilution method
Mammaliicoccus sciuri [2] = assay: Antimicrobial activity against methicillin-susceptible coagulase-negative Staphylococcus sciuri after 24 hrs by broth microdilution method
Procedure, shortened: (§1)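 Clinical isolates came from blood, body fluids, genital secretions, pus or sputum, identified conventionally or by Vitek. MICs were run by CLSI M7-A6 broth microdilution in Mueller-Hinton broth with 5 × 10^5 CFU/ml inoculum. Agents were twofold serially diluted, starting from 10% DMSO. Drug-free and uninoculated controls were included. Plates were incubated aerobically at 37°C for 24 h; MIC is the lowest concentration giving no visible growth.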

Staphylococcus simulans [3] = assay: Antimicrobial activity against methicillin-susceptible coagulase-negative Staphylococcus simulans assessed as susceptible isolates after 24 hrs by broth microdilution method
Procedure, shortened: (§2)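 Clinical isolates from blood, body fluids, pus, sputum or genital secretions, identified conventionally or by Vitek, were tested alongside ATCC 29213 and ATCC 12228 controls. CLSI M7-A6 broth microdilution in Mueller-Hinton broth used twofold dilutions from a 10% DMSO solution and 5 × 10^5 CFU/ml inoculum. Drug-free and uninoculated wells served as controls; incubation was aerobic at 37°C for 24 h. MIC was the lowest concentration with no visible growth.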

Staphylococcus aureus [4] = assay: Antimicrobial activity against methicillin-resistant Staphylococcus aureus assessed as resistant isolates after 24 hrs by broth microdilution method
Staphylococcus hominis [5] = assay: Antimicrobial activity against methicillin-susceptible coagulase-negative Staphylococcus hominis assessed as intermediate resistant isolates after 24 hrs by broth microdilution method; details: pooled result: one value given for 5 cell lines, strains, targets or settings
[6] = system: Staphylococcus epidermidis; assay: Bactericidal activity against methicillin-resistant coagulase-negative Staphylococcus epidermidis after 24 hrs by plate counting method; details: for MBC: Staphylococcus epidermidis, 24 h
Mammaliicoccus sciuri [7] = assay: Antimicrobial activity against methicillin-resistant coagulase-negative Staphylococcus sciuri after 24 hrs by broth microdilution method; procedure, shortened: as §1
[8] = system: Staphylococcus epidermidis; assay: Bactericidal activity against methicillin-susceptible coagulase-negative Staphylococcus epidermidis after 24 hrs by plate counting method; details: for MBC: Staphylococcus epidermidis, 24 h
Procedure, shortened: (§3)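 Clinical staphylococcal isolates from patient body fluids, blood, genital secretions, pus or sputum; species by conventional methods or Vitek. Twofold dilutions in Mueller-Hinton broth, inoculum 5 × 10^5 CFU/ml, 37°C aerobic 24 h (CLSI M7-A6 microdilution). About 100 μl from each well without visible growth spread on MHA; 37°C 24 h. MBC = lowest concentration giving no growth on agar.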

Staphylococcus simulans [9] = assay: Antimicrobial activity against methicillin-resistant coagulase-negative Staphylococcus simulans assessed as intermediate resistant isolates after 24 hrs by broth microdilution method
Staphylococcus hominis [10] = assay: Bactericidal activity against methicillin-susceptible coagulase-negative Staphylococcus hominis after 24 hrs by plate counting method; details: for MBC: Staphylococcus hominis, 24 h; procedure, shortened: as §3
Staphylococcus hominis [11] = assay: Antimicrobial activity against methicillin-resistant coagulase-negative Staphylococcus hominis assessed as resistant isolates after 24 hrs by broth microdilution method
[12] = system: Staphylococcus haemolyticus; assay: Antimicrobial activity against methicillin-resistant coagulase-negative Staphylococcus haemolyticus assessed as intermediate resistant isolates after 24 hrs by broth microdilution method
[13] = system: Staphylococcus epidermidis; assay: Antimicrobial activity against methicillin-susceptible coagulase-negative Staphylococcus epidermidis after 24 hrs by broth microdilution method; procedure, shortened: as §1
[14] = system: Staphylococcus epidermidis; assay: Antimicrobial activity against methicillin-resistant coagulase-negative Staphylococcus epidermidis assessed as susceptible isolates after 24 hrs by broth microdilution method
Staphylococcus simulans [15] = assay: Antimicrobial activity against methicillin-susceptible coagulase-negative Staphylococcus simulans after 24 hrs by broth microdilution method; procedure, shortened: as §1
Staphylococcus aureus [16] = assay: Antimicrobial activity against methicillin-susceptible Staphylococcus aureus assessed as resistant isolates after 24 hrs by broth microdilution method
[17] = system: Staphylococcus haemolyticus; assay: Antimicrobial activity against methicillin-resistant coagulase-negative Staphylococcus haemolyticus after 24 hrs by broth microdilution method; procedure, shortened: as §1
Mammaliicoccus sciuri [18] = assay: Bactericidal activity against methicillin-susceptible coagulase-negative Staphylococcus sciuri after 24 hrs by plate counting method; details: for MBC: Mammaliicoccus sciuri, 24 h; procedure, shortened: as §3
Staphylococcus hominis [19] = assay: Bactericidal activity against methicillin-resistant coagulase-negative Staphylococcus hominis after 24 hrs by plate counting method; details: for MBC: Staphylococcus hominis, 24 h
[20] = system: Staphylococcus epidermidis; assay: Antimicrobial activity against methicillin-resistant coagulase-negative Staphylococcus epidermidis assessed as intermediate resistant isolates after 24 hrs by broth microdilution method
Staphylococcus aureus [21] = assay: Bactericidal activity against methicillin-resistant Staphylococcus aureus after 24 hrs by plate counting method; details: for MBC: Staphylococcus aureus, 24 h
Mammaliicoccus sciuri [22] = assay: Antimicrobial activity against methicillin-susceptible coagulase-negative Staphylococcus sciuri assessed as susceptible isolates after 24 hrs by broth microdilution method; procedure, shortened: as §2
Staphylococcus aureus [23] = assay: Antimicrobial activity against methicillin-susceptible Staphylococcus aureus assessed as intermediate resistant isolates after 24 hrs by broth microdilution method
Mammaliicoccus sciuri [24] = assay: Antimicrobial activity against methicillin-resistant coagulase-negative Staphylococcus sciuri assessed as resistant isolates after 24 hrs by broth microdilution method
[25] = system: Staphylococcus epidermidis; assay: Antimicrobial activity against methicillin-resistant coagulase-negative Staphylococcus epidermidis assessed as resistant isolates after 24 hrs by broth microdilution method
[26] = system: Staphylococcus haemolyticus; assay: Antimicrobial activity against methicillin-susceptible coagulase-negative Staphylococcus haemolyticus after 24 hrs by broth microdilution method; procedure, shortened: as §1
[27] = system: Staphylococcus haemolyticus; assay: Antimicrobial activity against methicillin-susceptible coagulase-negative Staphylococcus haemolyticus assessed as susceptible isolates after 24 hrs by broth microdilution method
Staphylococcus simulans [28] = assay: Bactericidal activity against methicillin-resistant coagulase-negative Staphylococcus simulans after 24 hrs by plate counting method; details: for MBC: Staphylococcus simulans, 24 h; procedure, shortened: as §3
Mammaliicoccus sciuri [29] = assay: Antimicrobial activity against methicillin-susceptible coagulase-negative Staphylococcus sciuri assessed as resistant isolates after 24 hrs by broth microdilution method
[30] = system: Staphylococcus haemolyticus; assay: Bactericidal activity against methicillin-resistant coagulase-negative Staphylococcus haemolyticus after 24 hrs by plate counting method; details: for MBC: Staphylococcus haemolyticus, 24 h
[31] = system: Staphylococcus epidermidis; assay: Antimicrobial activity against methicillin-susceptible coagulase-negative Staphylococcus epidermidis assessed as resistant isolates after 24 hrs by broth microdilution method
[32] = system: Staphylococcus epidermidis; assay: Antimicrobial activity against methicillin-susceptible coagulase-negative Staphylococcus epidermidis assessed as susceptible isolates after 24 hrs by broth microdilution method
Staphylococcus aureus [33] = assay: Bactericidal activity against methicillin-susceptible Staphylococcus aureus after 24 hrs by plate counting method; details: for MBC: Staphylococcus aureus, 24 h; procedure, shortened: as §3
[34] = system: Staphylococcus haemolyticus; assay: Antimicrobial activity against methicillin-susceptible coagulase-negative Staphylococcus haemolyticus assessed as resistant isolates after 24 hrs by broth microdilution method
Staphylococcus hominis [35] = assay: Antimicrobial activity against methicillin-susceptible coagulase-negative Staphylococcus hominis after 24 hrs by broth microdilution method; procedure, shortened: as §1

C[C@H]1COc2c(N3CCN(C)CC3)c(F)cc3c(=O)c(C(=O)O)cn1c23.C[C@H]1COc2c(N3CCN(C)CC3)c(F)cc3c(=O)c(C(=O)O)cn1c23.O [LEVOFLOXACIN]
16 µg/mL: MBC90 [6] | MBC90 (Staphylococcus hominis [19]) | MBC50 (Staphylococcus aureus [21]) | MBC90 (Staphylococcus simulans [28]) | MBC90 [30]
1 µg/mL: MBC50 [8] | MBC50 (Staphylococcus hominis [10]) | MBC50 (Mammaliicoccus sciuri [18]) | MBC50 (Staphylococcus aureus [33])
82%: Activity (Staphylococcus aureus [4])
4 µg/mL: MBC50 [6] | MIC90 (Mammaliicoccus sciuri [7]) | MBC90 [8] | MBC90 (Staphylococcus hominis [10]) | MIC90 [17] | MBC90 (Mammaliicoccus sciuri [18]) | MBC50 (Staphylococcus hominis [19]) | MBC50 (Staphylococcus simulans [28]) | MBC50 [30]
4%: Activity (Staphylococcus hominis [1]) | Activity (Staphylococcus aureus [23]) | Activity (Mammaliicoccus sciuri [29]) | Activity [31] | Activity [34]
0.125 µg/mL: MBC (Staphylococcus aureus [33])
8 µg/mL: MBC90 (Staphylococcus aureus [33])
0%: Activity (Staphylococcus hominis [5])
0.25 µg/mL: MIC (Mammaliicoccus sciuri [2]) | MIC50 (Mammaliicoccus sciuri [2]) | MIC (Mammaliicoccus sciuri [7]) | MIC50 (Mammaliicoccus sciuri [7]) | MIC [13] | MIC50 [13] | MIC (Staphylococcus simulans [15]) | MIC50 (Staphylococcus simulans [15]) | MIC [17] | MIC50 [17] | MIC [26] | MIC50 [26] | MIC (Staphylococcus hominis [35]) | MIC50 (Staphylococcus hominis [35])
512 µg/mL: MBC90 (Staphylococcus aureus [21])
26%: Activity [14]
96%: Activity (Staphylococcus simulans [3]) | Activity (Mammaliicoccus sciuri [22]) | Activity [27] | Activity [32]
15%: Activity (Staphylococcus simulans [9]) | Activity [12] | Activity (Staphylococcus aureus [16]) | Activity [20]
59%: Activity (Staphylococcus hominis [11]) | Activity (Mammaliicoccus sciuri [24]) | Activity [25]
0.5 µg/mL: MIC90 (Mammaliicoccus sciuri [2]) | MBC [6] | MBC [8] | MBC (Staphylococcus hominis [10]) | MIC90 [13] | MIC90 (Staphylococcus simulans [15]) | MBC (Mammaliicoccus sciuri [18]) | MBC (Staphylococcus hominis [19]) | MBC (Staphylococcus aureus [21]) | MIC90 [26] | MBC (Staphylococcus simulans [28]) | MBC [30] | MIC90 (Staphylococcus hominis [35])

CN(C)[C@@H]1C(O)=C(C(N)=O)C(=O)[C@@]2(O)C(O)=C3C(=O)c4c(O)cccc4[C@@](C)(O)[C@H]3C[C@@H]12 [TETRACYCLINE]
18%: Activity [14]
7%: Activity (Staphylococcus simulans [9]) | Activity [12] | Activity [20]
2 µg/mL: MBC (Staphylococcus aureus [21])
19%: Activity (Staphylococcus hominis [5]) | Activity (Staphylococcus aureus [23])
4 µg/mL: MBC50 [6] | MBC50 (Staphylococcus hominis [19]) | MBC50 (Staphylococcus simulans [28]) | MBC50 [30]
69%: Activity (Staphylococcus simulans [3]) | Activity (Mammaliicoccus sciuri [22]) | Activity [27] | Activity [32]
12%: Activity (Staphylococcus hominis [1]) | Activity (Mammaliicoccus sciuri [29]) | Activity [31] | Activity [34]
8 µg/mL: MBC50 [8] | MBC50 (Staphylococcus hominis [10]) | MBC50 (Mammaliicoccus sciuri [18]) | MBC50 (Staphylococcus aureus [33])
1 µg/mL: MIC50 (Mammaliicoccus sciuri [7]) | MBC [8] | MBC (Staphylococcus hominis [10]) | MIC50 [17] | MBC (Mammaliicoccus sciuri [18]) | MBC (Staphylococcus aureus [33])
11%: Activity (Staphylococcus aureus [16])
75%: Activity (Staphylococcus hominis [11]) | Activity (Mammaliicoccus sciuri [24]) | Activity [25]
64 µg/mL: MIC90 (Mammaliicoccus sciuri [7]) | MIC90 [17] | MBC50 (Staphylococcus aureus [21])
32 µg/mL: MIC90 (Mammaliicoccus sciuri [2]) | MIC90 [13] | MIC90 (Staphylococcus simulans [15]) | MIC90 [26] | MBC90 (Staphylococcus aureus [33]) | MIC90 (Staphylococcus hominis [35])
128 µg/mL: MBC90 [8] | MBC90 (Staphylococcus hominis [10]) | MBC90 (Mammaliicoccus sciuri [18])
0.5 µg/mL: MIC (Mammaliicoccus sciuri [2]) | MIC50 (Mammaliicoccus sciuri [2]) | MBC [6] | MIC [13] | MIC50 [13] | MIC (Staphylococcus simulans [15]) | MIC50 (Staphylococcus simulans [15]) | MBC (Staphylococcus hominis [19]) | MIC [26] | MIC50 [26] | MBC (Staphylococcus simulans [28]) | MBC [30] | MIC (Staphylococcus hominis [35]) | MIC50 (Staphylococcus hominis [35])
512 µg/mL: MBC90 (Staphylococcus aureus [21])
